# Publication PMC4265276 (Journal of Veterinary Pharmacology and Therapeutics, 2014)
# What was measured:
# Assay in all cases: Z'-Lyte kinase assay
# Assay type in all cases: biochemical
# Settings in all cases: two replicates
# [1] = biological target: High affinity nerve growth factor receptor (TRK-A) (Homo sapiens, UniProt P04629)
# How it was run: (§1)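 Outsourced commercial profiling of the test compound against a panel of 38 non-JAK kinases, all screened with Z'-Lyte technology at a single concentration. Assay conditions and data analysis were specific to each kinase and set by the service provider. Every test was run in duplicate, and percent inhibition is reported separately for each replicate.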
# [2] = biological target: p160ROCK protein kinase (Homo sapiens, UniProt Q13464)
# How it was run: as §1
# [3] = biological target: Vascular endothelial growth factor receptor 2 (VEGFR-2/FLK1) (Homo sapiens, UniProt P35968)
# How it was run: as §1
# [4] = biological target: T1, Aurora-related kinase 1 (ARK1) (Homo sapiens, UniProt O14965)
# T1 sequence (O14965 1-403): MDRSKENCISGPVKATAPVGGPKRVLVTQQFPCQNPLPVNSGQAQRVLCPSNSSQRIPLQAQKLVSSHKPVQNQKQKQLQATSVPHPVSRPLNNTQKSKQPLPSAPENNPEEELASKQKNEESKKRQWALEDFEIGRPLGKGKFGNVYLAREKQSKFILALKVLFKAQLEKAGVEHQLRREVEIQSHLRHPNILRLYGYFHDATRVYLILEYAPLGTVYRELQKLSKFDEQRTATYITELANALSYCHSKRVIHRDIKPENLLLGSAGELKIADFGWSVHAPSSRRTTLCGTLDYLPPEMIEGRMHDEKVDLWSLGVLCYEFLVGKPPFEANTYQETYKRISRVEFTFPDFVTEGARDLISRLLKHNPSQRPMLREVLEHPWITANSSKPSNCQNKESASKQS
# How it was run: as §1
# [5] = biological target: Mitogen-activated protein kinase kinase kinase kinase 4 (MAP4K4/HGK) (Homo sapiens, UniProt O95819)
# How it was run: as §1
# Chain of Mitogen-activated protein kinase kinase kinase kinase 4 (MAP4K4/HGK) (O95819 2-1239): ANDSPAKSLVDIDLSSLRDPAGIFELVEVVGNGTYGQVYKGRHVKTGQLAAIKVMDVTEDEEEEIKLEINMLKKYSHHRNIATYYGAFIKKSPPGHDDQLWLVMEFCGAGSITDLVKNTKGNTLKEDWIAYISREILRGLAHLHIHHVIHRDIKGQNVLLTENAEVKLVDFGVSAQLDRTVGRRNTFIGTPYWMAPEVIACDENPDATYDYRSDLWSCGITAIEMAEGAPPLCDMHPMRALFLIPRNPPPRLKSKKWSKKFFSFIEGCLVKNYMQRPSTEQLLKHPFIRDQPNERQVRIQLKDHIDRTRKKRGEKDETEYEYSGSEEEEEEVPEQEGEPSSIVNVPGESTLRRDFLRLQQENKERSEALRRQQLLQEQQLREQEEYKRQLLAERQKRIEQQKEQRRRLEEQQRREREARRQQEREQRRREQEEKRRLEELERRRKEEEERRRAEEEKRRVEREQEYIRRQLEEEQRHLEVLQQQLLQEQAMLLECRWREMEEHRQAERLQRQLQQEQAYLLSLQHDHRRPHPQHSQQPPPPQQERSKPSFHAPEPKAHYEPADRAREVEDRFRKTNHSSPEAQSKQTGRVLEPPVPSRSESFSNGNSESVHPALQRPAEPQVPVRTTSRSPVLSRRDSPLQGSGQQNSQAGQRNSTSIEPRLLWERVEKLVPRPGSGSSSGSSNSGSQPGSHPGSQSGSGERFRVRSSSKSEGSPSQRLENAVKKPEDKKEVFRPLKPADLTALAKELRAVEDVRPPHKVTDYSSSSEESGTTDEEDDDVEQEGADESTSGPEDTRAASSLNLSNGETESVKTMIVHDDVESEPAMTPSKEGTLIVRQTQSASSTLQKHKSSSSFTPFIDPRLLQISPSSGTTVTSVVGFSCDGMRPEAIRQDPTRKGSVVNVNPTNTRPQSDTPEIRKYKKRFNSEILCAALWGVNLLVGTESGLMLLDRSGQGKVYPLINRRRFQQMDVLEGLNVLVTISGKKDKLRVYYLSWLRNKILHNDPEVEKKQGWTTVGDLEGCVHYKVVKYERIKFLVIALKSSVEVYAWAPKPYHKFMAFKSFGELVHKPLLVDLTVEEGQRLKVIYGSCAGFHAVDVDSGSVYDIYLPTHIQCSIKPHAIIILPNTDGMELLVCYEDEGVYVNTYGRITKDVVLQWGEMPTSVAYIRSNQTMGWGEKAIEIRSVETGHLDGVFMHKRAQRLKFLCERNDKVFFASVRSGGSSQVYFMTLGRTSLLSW
# Chain of Vascular endothelial growth factor receptor 2 (VEGFR-2/FLK1) (P35968 20-1356): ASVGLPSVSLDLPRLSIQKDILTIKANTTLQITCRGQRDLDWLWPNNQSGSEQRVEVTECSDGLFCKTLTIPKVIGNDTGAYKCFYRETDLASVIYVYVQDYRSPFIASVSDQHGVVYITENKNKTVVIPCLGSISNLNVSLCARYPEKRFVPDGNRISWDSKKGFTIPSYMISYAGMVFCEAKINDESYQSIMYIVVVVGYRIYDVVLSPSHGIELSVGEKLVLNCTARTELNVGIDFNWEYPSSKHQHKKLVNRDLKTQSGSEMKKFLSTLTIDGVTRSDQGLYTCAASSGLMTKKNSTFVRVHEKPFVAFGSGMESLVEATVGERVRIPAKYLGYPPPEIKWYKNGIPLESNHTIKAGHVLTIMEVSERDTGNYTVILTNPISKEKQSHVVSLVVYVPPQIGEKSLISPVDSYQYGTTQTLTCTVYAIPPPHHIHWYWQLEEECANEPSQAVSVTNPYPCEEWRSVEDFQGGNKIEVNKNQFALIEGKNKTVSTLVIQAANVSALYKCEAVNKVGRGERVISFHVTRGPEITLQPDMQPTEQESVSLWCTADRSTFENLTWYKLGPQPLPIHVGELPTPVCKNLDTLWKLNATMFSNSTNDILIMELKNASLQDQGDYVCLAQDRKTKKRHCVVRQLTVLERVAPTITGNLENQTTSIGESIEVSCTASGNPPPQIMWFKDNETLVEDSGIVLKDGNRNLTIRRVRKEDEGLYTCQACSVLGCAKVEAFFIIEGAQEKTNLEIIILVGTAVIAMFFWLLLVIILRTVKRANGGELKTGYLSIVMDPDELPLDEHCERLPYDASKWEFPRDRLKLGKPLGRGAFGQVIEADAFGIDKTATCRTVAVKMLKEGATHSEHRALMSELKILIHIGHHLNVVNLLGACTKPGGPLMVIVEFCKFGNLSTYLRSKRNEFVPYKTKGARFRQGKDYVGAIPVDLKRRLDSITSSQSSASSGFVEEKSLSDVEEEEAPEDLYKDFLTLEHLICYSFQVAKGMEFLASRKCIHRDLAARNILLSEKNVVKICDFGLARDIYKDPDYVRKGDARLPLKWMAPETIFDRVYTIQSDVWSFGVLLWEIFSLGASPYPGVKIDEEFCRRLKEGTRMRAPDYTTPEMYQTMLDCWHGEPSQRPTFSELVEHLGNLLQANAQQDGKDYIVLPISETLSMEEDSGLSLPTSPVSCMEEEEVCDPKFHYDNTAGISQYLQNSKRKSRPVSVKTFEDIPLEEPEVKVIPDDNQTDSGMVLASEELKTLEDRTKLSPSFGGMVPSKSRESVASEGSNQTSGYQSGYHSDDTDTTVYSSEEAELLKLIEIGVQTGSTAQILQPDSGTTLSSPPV
# Chain of High affinity nerve growth factor receptor (TRK-A) (P04629 33-796): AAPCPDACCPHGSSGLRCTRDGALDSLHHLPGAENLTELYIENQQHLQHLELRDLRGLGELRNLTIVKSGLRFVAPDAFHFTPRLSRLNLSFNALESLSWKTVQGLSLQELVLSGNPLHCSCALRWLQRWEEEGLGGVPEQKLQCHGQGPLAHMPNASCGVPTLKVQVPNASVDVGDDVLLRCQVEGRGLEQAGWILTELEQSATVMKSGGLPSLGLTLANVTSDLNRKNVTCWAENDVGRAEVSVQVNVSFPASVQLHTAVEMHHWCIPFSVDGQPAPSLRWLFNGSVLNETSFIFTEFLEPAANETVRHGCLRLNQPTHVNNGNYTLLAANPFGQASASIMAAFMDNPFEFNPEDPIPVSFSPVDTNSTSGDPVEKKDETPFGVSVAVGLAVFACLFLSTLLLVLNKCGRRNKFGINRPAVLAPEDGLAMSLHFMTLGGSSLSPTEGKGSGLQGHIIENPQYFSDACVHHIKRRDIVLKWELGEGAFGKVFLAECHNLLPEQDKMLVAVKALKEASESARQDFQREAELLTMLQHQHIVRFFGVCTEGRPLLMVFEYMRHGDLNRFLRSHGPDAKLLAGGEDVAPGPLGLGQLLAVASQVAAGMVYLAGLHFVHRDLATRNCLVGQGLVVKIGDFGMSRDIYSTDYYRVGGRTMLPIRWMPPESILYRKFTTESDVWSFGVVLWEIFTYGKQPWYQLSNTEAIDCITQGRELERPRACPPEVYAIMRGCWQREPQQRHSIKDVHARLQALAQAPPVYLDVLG
# Chain of p160ROCK protein kinase (Q13464 2-1354): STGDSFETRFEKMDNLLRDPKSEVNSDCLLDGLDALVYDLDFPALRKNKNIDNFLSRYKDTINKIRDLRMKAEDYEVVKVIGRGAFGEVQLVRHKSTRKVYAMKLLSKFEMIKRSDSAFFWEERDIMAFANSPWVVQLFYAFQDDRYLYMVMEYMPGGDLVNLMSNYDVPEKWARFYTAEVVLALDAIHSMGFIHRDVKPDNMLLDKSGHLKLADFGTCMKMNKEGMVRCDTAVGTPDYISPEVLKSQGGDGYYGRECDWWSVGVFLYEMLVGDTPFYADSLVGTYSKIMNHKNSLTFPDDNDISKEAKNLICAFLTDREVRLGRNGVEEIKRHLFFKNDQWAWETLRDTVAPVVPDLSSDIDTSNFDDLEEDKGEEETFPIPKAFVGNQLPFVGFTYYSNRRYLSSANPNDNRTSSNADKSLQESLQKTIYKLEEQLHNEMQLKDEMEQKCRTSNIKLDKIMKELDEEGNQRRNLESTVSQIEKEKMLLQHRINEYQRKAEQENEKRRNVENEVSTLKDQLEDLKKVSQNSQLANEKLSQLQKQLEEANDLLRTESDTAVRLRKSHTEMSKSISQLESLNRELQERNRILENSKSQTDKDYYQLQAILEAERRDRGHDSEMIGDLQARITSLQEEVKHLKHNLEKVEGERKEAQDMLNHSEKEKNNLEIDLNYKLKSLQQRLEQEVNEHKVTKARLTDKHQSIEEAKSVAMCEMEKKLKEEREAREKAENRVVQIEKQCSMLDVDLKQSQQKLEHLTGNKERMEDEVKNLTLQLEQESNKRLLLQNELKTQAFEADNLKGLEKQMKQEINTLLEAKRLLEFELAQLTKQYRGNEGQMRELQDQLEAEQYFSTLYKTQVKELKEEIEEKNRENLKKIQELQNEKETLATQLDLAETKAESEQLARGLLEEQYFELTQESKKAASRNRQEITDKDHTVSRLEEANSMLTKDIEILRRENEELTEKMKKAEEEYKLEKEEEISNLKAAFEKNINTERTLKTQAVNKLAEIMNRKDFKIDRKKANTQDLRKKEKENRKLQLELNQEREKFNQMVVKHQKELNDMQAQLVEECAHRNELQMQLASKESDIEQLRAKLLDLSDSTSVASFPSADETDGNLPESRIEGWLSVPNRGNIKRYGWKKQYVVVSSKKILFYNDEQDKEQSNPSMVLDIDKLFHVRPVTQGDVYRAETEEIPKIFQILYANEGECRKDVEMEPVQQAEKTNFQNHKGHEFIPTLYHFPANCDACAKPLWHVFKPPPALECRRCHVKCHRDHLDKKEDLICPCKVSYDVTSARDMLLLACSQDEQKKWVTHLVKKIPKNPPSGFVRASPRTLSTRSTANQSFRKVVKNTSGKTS
structure (smiles),measurement,setting,value
CNS(=O)(=O)C[C@H]1CC[C@H](N(C)c2ncnc3[nH]ccc23)CC1 [oclacitinib],Percent inhibition at 1000 nM oclacitinib (1st replicate),[1],32; 31%
same,Percent inhibition at 1000 nM oclacitinib (1st replicate),[2],34; 32%
same,Percent inhibition at 1000 nM oclacitinib (1st replicate),[3],41; 37%
same,Percent inhibition at 1000 nM oclacitinib (1st replicate),[4],40; 40%
same,Percent inhibition at 1000 nM oclacitinib (1st replicate),[5],42; 34%
